Test results reported in ChEMBL document CHEMBL4342528, “Discovery of a First-in-Class Protein Arginine Methyltransferase 6 (PRMT6) Covalent Inhibitor” (J Med Chem, 2020).
pIC50: −log10 of the molar value. Active and inactive are the calls of the source. No cut-off for these calls is given here.

Assays:
[1] = target: T1, Histone-arginine methyltransferase CARM1 (Homo sapiens) (UniProt Q86X55); experiment: Inhibition of PRMT4 in human MCF7 cells assessed as reduction in BAF155 asymmetric dimethylation at 2 uM incubated for 2 days; format: cell-based
T1 sequence (whole entry): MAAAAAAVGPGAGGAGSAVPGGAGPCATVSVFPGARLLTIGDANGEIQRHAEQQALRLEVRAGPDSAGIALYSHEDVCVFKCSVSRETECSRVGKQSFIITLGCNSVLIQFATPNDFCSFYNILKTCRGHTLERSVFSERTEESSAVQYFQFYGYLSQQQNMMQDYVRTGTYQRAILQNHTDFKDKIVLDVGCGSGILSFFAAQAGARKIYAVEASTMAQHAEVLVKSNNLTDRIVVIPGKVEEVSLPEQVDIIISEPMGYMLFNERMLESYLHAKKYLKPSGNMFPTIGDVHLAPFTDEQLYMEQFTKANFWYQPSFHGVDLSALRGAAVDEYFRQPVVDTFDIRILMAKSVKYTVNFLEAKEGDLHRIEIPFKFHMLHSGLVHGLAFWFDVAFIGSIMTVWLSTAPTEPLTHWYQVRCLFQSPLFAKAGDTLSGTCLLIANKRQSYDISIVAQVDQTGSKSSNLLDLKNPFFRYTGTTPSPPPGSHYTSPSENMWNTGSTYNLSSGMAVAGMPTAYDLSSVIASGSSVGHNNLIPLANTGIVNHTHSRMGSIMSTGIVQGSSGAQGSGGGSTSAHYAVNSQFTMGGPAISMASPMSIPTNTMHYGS

[2] = target: T2, Protein arginine N-methyltransferase 8 (Homo sapiens, UniProt Q9NR22); experiment: Inhibition of PRMT8 (unknown origin) assessed as reduction in incorporation of [3H]-labeled methyl group into biotinylated substrate using [3H-SAM] at 50 uM incubated for 1 hr by scintillation proximity assay relative to control
Outline: (§1)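 Panel of 33 methyltransferases (22 PKMTs, 3 DNMTs, 8 PRMTs), each tested at 10 and 50 μM compound. Activity was read as ³H-methyl transfer from ³H-SAM in a radiometric assay done as previously described.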
Target sequence in this assay (Q9NR22 2-394 limits assumed): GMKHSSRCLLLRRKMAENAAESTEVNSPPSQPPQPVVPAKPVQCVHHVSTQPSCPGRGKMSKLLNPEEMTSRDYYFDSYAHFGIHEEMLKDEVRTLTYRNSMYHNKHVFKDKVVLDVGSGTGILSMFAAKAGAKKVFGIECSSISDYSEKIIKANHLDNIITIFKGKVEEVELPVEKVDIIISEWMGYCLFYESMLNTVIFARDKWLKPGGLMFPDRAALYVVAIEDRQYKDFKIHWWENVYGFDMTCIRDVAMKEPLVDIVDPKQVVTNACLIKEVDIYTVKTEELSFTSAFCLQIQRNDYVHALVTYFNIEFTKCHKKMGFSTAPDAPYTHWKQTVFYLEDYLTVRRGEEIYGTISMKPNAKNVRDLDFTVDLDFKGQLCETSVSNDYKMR

[3] = target: T3, Protein arginine N-methyltransferase 6 (Homo sapiens, UniProt Q96LA8); experiment: Time dependent inhibition of human PRMT6 pre-incubated for 1 to 30 mins using [3H]SAM as donor and [3H]methylated biotin-labeled peptide as substrate by scintillation proximity assay
Target sequence in this assay (Q96LA8 whole entry, looked up): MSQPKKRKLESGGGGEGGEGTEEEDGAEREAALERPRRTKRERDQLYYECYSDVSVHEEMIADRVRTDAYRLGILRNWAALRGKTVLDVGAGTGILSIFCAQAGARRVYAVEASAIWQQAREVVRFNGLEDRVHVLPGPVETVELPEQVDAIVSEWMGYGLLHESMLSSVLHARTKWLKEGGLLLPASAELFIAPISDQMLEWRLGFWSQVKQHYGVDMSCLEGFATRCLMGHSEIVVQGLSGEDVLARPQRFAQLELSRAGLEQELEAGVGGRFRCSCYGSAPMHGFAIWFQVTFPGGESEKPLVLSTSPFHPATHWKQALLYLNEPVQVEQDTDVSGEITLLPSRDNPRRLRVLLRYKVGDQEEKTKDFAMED

[4] = target: T4, Protein arginine N-methyltransferase 3 (Homo sapiens, UniProt O60678); experiment: Inhibition of PRMT3 (unknown origin) expressed in HEK293T cells were co-transfected with GFP-tagged histone H4 peptide assessed as reduction in H4R3 arginine asymmetric dimethylation at 0.2 to 20 uM incubated for 20 hrs; format: cell-based
Target sequence in this assay (O60678 2-531 limits assumed): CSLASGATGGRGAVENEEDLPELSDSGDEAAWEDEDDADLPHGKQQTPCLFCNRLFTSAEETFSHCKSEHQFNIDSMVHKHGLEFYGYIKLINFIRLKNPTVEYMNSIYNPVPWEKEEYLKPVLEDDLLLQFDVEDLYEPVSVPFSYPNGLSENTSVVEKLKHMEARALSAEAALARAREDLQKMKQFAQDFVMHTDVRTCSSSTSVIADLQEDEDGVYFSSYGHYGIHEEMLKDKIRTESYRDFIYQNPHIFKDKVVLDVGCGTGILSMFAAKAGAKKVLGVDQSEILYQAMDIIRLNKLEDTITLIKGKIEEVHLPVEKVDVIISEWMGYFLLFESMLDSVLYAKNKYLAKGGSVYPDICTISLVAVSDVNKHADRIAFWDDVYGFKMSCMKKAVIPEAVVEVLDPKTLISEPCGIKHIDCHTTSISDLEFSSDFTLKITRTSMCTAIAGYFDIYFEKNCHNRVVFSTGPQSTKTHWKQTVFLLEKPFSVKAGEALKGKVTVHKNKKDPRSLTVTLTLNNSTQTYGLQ

[5] = target: T3, Protein arginine N-methyltransferase 6; experiment: Inhibition of Flag-tagged PRMT6 (unknown origin) expressed in HEK293 cells at 0.1 to 10 uM incubated for 20 hrs assessed as reduction in H3R2me2a levels; format: cell-based
Target sequence in this assay (Q96LA8 whole entry, looked up): as the sequence (Q96LA8 whole entry, looked up) above

[6] = target: T3, Protein arginine N-methyltransferase 6; experiment: […] inhibition of human PRMT6 pre-incubated for 1 to 30 mins using [3H]SAM as donor and [3H]methylated biotin-labeled peptide as substrate by scintillation proximity assay
Target sequence in this assay (Q96LA8 whole entry, looked up): as above

[7] = target: T2, Protein arginine N-methyltransferase 8; experiment: Inhibition of human PRMT8 using [3H]SAM as donor and [3H]methylated biotin-labeled peptide as substrate by scintillation proximity assay
Outline: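 Radiometric SPA: ³H-methyl transfer from ³H-SAM to biotin-labeled peptide, captured on streptavidin/scintillant-coated plate, counts per minute read; substrate and cofactor each at their Km for the enzyme; compound titrated; IC50 from triplicate determinations, mean ± SD.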
Target sequence in this assay (Q9NR22 whole entry): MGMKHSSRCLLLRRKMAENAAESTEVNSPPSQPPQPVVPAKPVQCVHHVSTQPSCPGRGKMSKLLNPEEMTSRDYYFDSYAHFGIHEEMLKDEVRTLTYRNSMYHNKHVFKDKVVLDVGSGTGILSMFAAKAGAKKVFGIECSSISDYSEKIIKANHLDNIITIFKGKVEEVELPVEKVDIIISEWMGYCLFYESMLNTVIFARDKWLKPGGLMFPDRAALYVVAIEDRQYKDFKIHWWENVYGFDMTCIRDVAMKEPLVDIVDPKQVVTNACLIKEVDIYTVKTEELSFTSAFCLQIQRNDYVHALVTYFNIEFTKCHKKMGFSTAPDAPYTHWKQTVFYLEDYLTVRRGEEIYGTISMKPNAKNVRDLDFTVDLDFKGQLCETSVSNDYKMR

[8] = target: T1, Histone-arginine methyltransferase CARM1 (Homo sapiens); experiment: Inhibition of PRMT4 in human MCF7 cells assessed as reduction in BAF155 asymmetric dimethylation at 0.2 to 20 uM incubated for 2 days; format: cell-based
[9] = target: T1, Histone-arginine methyltransferase CARM1 (Homo sapiens); experiment: Inhibition of PRMT4 (unknown origin) assessed as reduction in incorporation of [3H]-labeled methyl group into biotinylated substrate using [3H-SAM] at 50 uM incubated for 1 hr by scintillation proximity assay relative to control; outline: as §1
MCF7 = experiment: Toxicity in human MCF7 cells assessed as reduction in cell viability up to 20 uM incubated for 3 days by CCK8 assay; format: cell-based; conditions: mcf7, 72 h
Outline: (§2)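 Cells seeded 1×10^4 per well in triplicate, treated after 24 h with serial dilutions from 20 μM for 3 days; CCK-8 (WST-8) added, 4 h at 37 °C, absorbance at 450 nm; mean ± SD of three replicate experiments.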

[10] = target: T3, Protein arginine N-methyltransferase 6; experiment: Inhibition of PRMT6 (unknown origin) assessed as reduction in incorporation of [3H]-labeled methyl group into biotinylated substrate using [3H-SAM] at 10 uM incubated for 1 hr by scintillation proximity assay; outline: as §1
Target sequence in this assay (Q96LA8 whole entry, looked up): as the sequence (Q96LA8 whole entry, looked up) above

[11] = target: T5, Histone-arginine methyltransferase CARM1 (Homo sapiens, UniProt Q86X55); experiment: Inhibition of human PRMT4 using [3H]SAM as donor and [3H]methylated biotin-labeled peptide as substrate by scintillation proximity assay
T5 sequence (Q86X55 whole entry): T1 sequence (whole entry)
Outline: (§3)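 Compound titrated into the reaction; 1 h enzyme–compound preincubation stated for PRMT6. Methylated peptide captured on streptavidin/scintillant-coated plates and counted (cpm). IC50 from concentration–response, triplicate, mean ± SD.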

HEK-293T = experiment: Toxicity in HEK293T cells assessed as reduction in cell viability up to 20 uM incubated for 3 days by CCK8 assay; format: cell-based; conditions: human, 72 h; outline: as §2
[12] = target: T6, Protein arginine N-methyltransferase 1 (Homo sapiens, UniProt Q99873); experiment: Inhibition of human PRMT1 using [3H]SAM as donor and [3H]methylated biotin-labeled peptide as substrate by scintillation proximity assay
Target sequence in this assay (Q99873 whole entry): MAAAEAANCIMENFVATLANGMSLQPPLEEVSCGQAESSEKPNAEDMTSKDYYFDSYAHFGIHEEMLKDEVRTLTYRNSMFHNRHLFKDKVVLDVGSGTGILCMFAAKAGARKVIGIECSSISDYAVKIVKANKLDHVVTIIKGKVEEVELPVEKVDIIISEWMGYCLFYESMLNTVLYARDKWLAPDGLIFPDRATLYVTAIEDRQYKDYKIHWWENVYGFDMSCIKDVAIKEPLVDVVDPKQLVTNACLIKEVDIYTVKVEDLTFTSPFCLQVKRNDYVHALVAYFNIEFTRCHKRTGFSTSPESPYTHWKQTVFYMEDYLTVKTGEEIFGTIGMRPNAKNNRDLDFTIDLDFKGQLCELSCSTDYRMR

[13] = target: T3, Protein arginine N-methyltransferase 6; experiment: Inhibition of PRMT6 (unknown origin) assessed as reduction in incorporation of [3H]-labeled methyl group into biotinylated substrate using [3H-SAM] at 50 uM incubated for 1 hr by scintillation proximity assay relative to control; outline: as §1
Target sequence in this assay (Q96LA8 whole entry, looked up): as the sequence (Q96LA8 whole entry, looked up) above

[14] = target: T4, Protein arginine N-methyltransferase 3; experiment: Inhibition of PRMT3 (unknown origin) assessed as reduction in incorporation of [3H]-labeled methyl group into biotinylated substrate using [3H-SAM] at 50 uM incubated for 1 hr by scintillation proximity assay relative to control; outline: as §1
Target sequence in this assay (O60678 2-531 limits assumed): as the sequence (O60678 2-531 limits assumed) above

[15] = target: T4, Protein arginine N-methyltransferase 3; experiment: Inhibition of PRMT3 (unknown origin) assessed as reduction in incorporation of [3H]-labeled methyl group into biotinylated substrate using [3H-SAM] at 10 uM incubated for 1 hr by scintillation proximity assay; outline: as §1
Target sequence in this assay (O60678 2-531 limits assumed): as above

[16] = target: T3, Protein arginine N-methyltransferase 6; experiment: Covalent binding affinity to human PRMT6 assessed as covalent adduct. formation at 300 uM pre-incubated for 1 hr by mass spectrometry
Outline: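 PRMT protein at 15 μM was incubated 1 h at room temperature with a 20-fold molar excess of inhibitor (300 μM). The reaction was quenched with 0.1% aqueous TFA, separated by HPLC (5–95% acetonitrile in water) and analysed by ESI time-of-flight LC/MS for protein–ligand adduct mass.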
Target sequence in this assay (Q96LA8 whole entry, looked up): as the sequence (Q96LA8 whole entry, looked up) above

[17] = target: T2, Protein arginine N-methyltransferase 8; experiment: Inhibition of PRMT8 (unknown origin) assessed as reduction in incorporation of [3H]-labeled methyl group into biotinylated substrate using [3H-SAM] at 10 uM incubated for 1 hr by scintillation proximity assay; outline: as §1
Target sequence in this assay (Q9NR22 2-394 limits assumed): as the sequence (Q9NR22 2-394 limits assumed) above

[18] = target: T1, Histone-arginine methyltransferase CARM1 (Homo sapiens); experiment: Inhibition of PRMT4 (unknown origin) assessed as reduction in incorporation of [3H]-labeled methyl group into biotinylated substrate using [3H-SAM] at 10 uM incubated for 1 hr by scintillation proximity assay; outline: as §1
PNT2 = experiment: Toxicity in human PNT2 cells assessed as reduction in cell viability up to 20 uM incubated for 3 days by CCK8 assay; format: cell-based; conditions: pnt2, 72 h; outline: as §2
[19] = target: T3, Protein arginine N-methyltransferase 6; experiment: Inhibition of human PRMT6 using [3H]SAM as donor and [3H]methylated biotin-labeled peptide as substrate by scintillation proximity assay; conditions: read-out: IC50; outline: as §3
Target sequence in this assay (Q96LA8 whole entry): as the sequence (Q96LA8 whole entry, looked up) above

[20] = target: T6, Protein arginine N-methyltransferase 1; experiment: Inhibition of PRMT1 in human MCF7 cells assessed as reduction in H4R3me2a levels incubated for 2 days by fluorescence based assay; format: cell-based
Outline: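 MCF7 cells with endogenous PRMT1 were treated with compound for 2 days, with MS023 (1 μM) as positive control. The H4R3me2a fluorescence signal was normalized to H4 and fitted nonlinearly to give IC50.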

[21] = target: T4, Protein arginine N-methyltransferase 3; experiment: Inhibition of human PRMT3 using [3H]SAM as donor and [3H]methylated biotin-labeled peptide as substrate by scintillation proximity assay; outline: as §3
Target sequence in this assay (O60678 whole entry): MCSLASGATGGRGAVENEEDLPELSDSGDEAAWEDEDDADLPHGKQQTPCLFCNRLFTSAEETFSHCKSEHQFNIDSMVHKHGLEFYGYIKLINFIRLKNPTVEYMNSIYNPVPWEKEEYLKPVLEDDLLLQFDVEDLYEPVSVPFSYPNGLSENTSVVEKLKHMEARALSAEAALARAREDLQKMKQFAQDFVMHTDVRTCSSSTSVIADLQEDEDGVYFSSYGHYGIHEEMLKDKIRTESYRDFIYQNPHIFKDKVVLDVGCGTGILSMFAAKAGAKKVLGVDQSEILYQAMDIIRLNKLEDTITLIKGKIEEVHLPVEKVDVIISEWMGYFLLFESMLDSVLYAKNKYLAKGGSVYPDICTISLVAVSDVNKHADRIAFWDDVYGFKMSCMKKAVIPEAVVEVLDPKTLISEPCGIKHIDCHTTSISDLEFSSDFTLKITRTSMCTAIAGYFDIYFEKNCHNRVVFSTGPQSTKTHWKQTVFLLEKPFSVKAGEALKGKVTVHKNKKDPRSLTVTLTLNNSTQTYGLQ

[22] = Inhibition of type 1 PRMT (unknown origin); parameters: species or system Homo sapiens
[23] = target: T3, Protein arginine N-methyltransferase 6; experiment: Inhibition of Flag-tagged PRMT6 (unknown origin) expressed in HEK293 cells at 2 uM incubated for 20 hrs assessed as reduction in H3R2me2a levels; format: cell-based
[24] = target: T4, Protein arginine N-methyltransferase 3; experiment: Inhibition of PRMT3 (unknown origin) expressed in HEK293T cells were co-transfected with GFP-tagged histone H4 peptide assessed as reduction in H4R3 arginine asymmetric dimethylation at 2.2 to 20 uM incubated for 20 hrs; format: cell-based
Target sequence in this assay (O60678 2-531 limits assumed): as the sequence (O60678 2-531 limits assumed) above

[25] = target: T1, Histone-arginine methyltransferase CARM1 (Homo sapiens); experiment: Inhibition of PRMT4 in human MCF7 cells assessed as reduction in BAF155 asymmetric dimethylation at 2.2 to 20 uM incubated for 2 days; format: cell-based

SMILES | inhibition [5] | pIC50 [7] | Activity (MCF7) | inhibition [10] | pIC50 [11] | Activity (HEK-293T) | inhibition [13] | Activity [16] | Activity (PNT2) | pIC50 [19] | pIC50 [21] | also measured
CNCCN1CCC(c2cc(CN(C)C(=O)c3cccc(Oc4ccccc4)c3)ccn2)CC1 | – | – | – | – | – | – | – | – | – | – | – | inhibition [1]: Active
CCC(=O)Nc1cccc(-c2c[nH]cc2CN(C)CCN)c1 | Active | 6.89 | Non-Toxic | > 40% | 5.70 | Non-Toxic | > 80% | inactive | Non-Toxic | 7.55 | 4.82 | inhibition [2]: > 80%; TDI [3]: inactive; inhibition [4]: inactive; inhibition [6]: Active; inhibition [8]: inactive; inhibition [9]: > 80%; pIC50 [12]: 6.77; inhibition [14]: > 80%; inhibition [15]: > 40%; inhibition [17]: > 40%; inhibition [18]: > 40%; pIC50 [20]: 5.17; inhibition [20]: Dose-dependent effect
CC(C)Oc1ccc(-c2c[nH]cc2CN(C)CCN)cc1 | – | – | – | – | – | – | – | – | – | – | – | pIC50 [22]: 6.92 to 8.40; inhibition [23]: Active
C=CC(=O)Nc1cccc(-c2c[nH]cc2CN(C)CCO)c1 | inactive | 4.64 | Non-Toxic | 50% | 4.29 | Non-Toxic | 80% | inactive | Non-Toxic | 5.01 | < 3.70 | inhibition [24]: inactive; inhibition [25]: inactive
